This note sets out measurements from article PMC2190483 (The Journal of Experimental Medicine, 1976).

In test [1] the test system is human eosinophils. Nature of the test: Chemotactic deactivation of eosinophils, assessed by response to Val-Gly-Ser-Glu. Format: cell-based. The conditions noted are these: for deactivation (qualitative): 10-r' M tetrapeptide, response to valyl-tetrapeptide, Fig. 3. A digest of the protocol:
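Leukocytes from hypereosinophilic donors were dextran-sedimented, washed and resuspended in HBSS with 0.4% ovalbumin and Tris-HCl pH 7.4. Eosinophils were preincubated 2–40 min at 37°C with graded valyl- or alanyl-tetrapeptide, then washed three times. They were then challenged in a Boyden chamber (3-µm filter) with 10^-7 M valyl-tetrapeptide. Residual response is given as % of buffer-treated cells, mean ±1 SD of three experiments.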

Test [2] deals with human eosinophils. Nature of the test: Cross-deactivation of eosinophils, assessed by response to C5a. Format: cell-based. Conditions: 10-12 M tetrapeptide pretreatment; Fig. 4. A digest of the protocol: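 Eosinophils in HBSS-ovalbumin were pretreated 2–40 min at 37°C with graded valyl- or alanyl-tetrapeptide and washed three times. They were then challenged in a Boyden chamber with C5a at the level derived from 2.5 µg equivalent of C5/ml. C5a came from tryptic digestion of human plasma C5, heated 20 min at 61°C and centrifuged. Results are % of buffer-treated control, mean ±1 SD, three experiments.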

Test [3] deals with human eosinophils. Nature of the test: Eosinophil chemotaxis in modified Boyden chambers. The test is classed as cell-based. Conditions: for chemotactic activity (qualitative): eosinophils; for magnitude of the maximum eosinophil response (rank among tetrapeptides): Discussion, Fig. 1. In short, it runs like this: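 Blood from donors with 26–89% eosinophilia was citrate/dextran-sedimented 30 min at 37°C and centrifuged 100 g for 10 min. Leukocytes were washed three times into HBSS-0.4% ovalbumin-Tris pH 7.4. Stimuli in the lower compartment were separated from cells by a 3-µm filter, incubated 2½–3 h at 37°C. Fixed, stained filters were read blind at background depth (2–8 cells/hpf), 10 hpf from duplicate chambers, as net cells/hpf.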

In test [4] the test system is human eosinophils. Nature of the test: Modulation. The test is classed as cell-based. The conditions noted are these: for irreversible inhibition of the eosinophil response to 10-7 M valyl-tetrapeptide: neutrophil comparison; for inhibition of response to 10-7 M valyl-tetrapeptide: pretreatment with 10^-7 M tripeptide followed by washing; for inhibition of the valyl-tetrapeptide effect: 10^-7 M tripeptide added with the stimulus. In short, it runs like this:
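Tripeptides or amides were added to the stimulus compartment with 10^-7 M valyl-tetrapeptide or to the cell compartment. Alternatively, eosinophils were preincubated with them 20 min at 37°C and washed three times. Migration in a modified Boyden chamber (3-µm filter, 2½–3 h, 37°C) was counted as net eosinophils/hpf. It is expressed as % of the response of buffer-treated cells.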

The subject of test [5] is human eosinophils. Nature of the test: Suppression of the eosinophil chemotactic response to C5a by tripeptides. Conditions: for inhibition of response to C5a: pretreatment with 10^-7 M tripeptide followed by washing; for inhibition of the C5a-stimulated response: 10^-7 M tripeptide added with the stimulus. The test is classed as cell-based. In short, it runs like this: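 NH2-terminal tripeptide was added to the stimulus compartment with C5a in two experiments. In three experiments, eosinophils were pretreated with COOH-terminal tripeptide and washed. The C5a stimulus was a tryptic digest of purified human plasma C5, heat-treated 20 min at 61°C.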

Another test deals with neutrophils. Nature of the test: Neutrophil chemotaxis to valyl-tetrapeptide and its inhibition by tripeptides. The test is classed as cell-based, human. Conditions: for irreversible inhibition of the neutrophil response: response to 10^-7 M valyl-tetrapeptide; for inhibition of the response of neutrophils: tripeptide added to the stimulus, equimolar to valyl-tetrapeptide; for chemotactic response of neutrophils: valyl-tetrapeptide stimulus, neutrophils purified to 98%. A digest of the protocol:
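Neutrophils from normal donors were isolated on Ficoll-Hypaque to 98% purity, washed and resuspended in HBSS-ovalbumin. They were tested in modified Boyden chambers with a 3-µm filter against 10^-7 M valyl-tetrapeptide, with or without NH2- or COOH-terminal tripeptide, for 2½–3 h at 37°C. Migrated cells were counted blind in 10 hpf from duplicate chambers as net neutrophils/hpf.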

In test [6] the test system is human eosinophils. Format: cell-based. In short, it runs like this: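 Eosinophils were pretreated 20 min at 37°C with deactivating valyl-tetrapeptide or COOH-terminal tripeptide, with Val-Gly-Ser present at graded concentrations. They were then washed three times. Residual chemotactic response to 10^-7 M valyl-tetrapeptide was measured in Boyden chambers. It is expressed as mean % of buffer-exposed control response, from two experiments with different donors.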

On to Ala-Gly-Ser-Glu, for which the “deactivation (qualitative)” value with human eosinophils [1] is reported as “substantial deactivation”. Further, the “effect on eosinophil responsiveness to C5a” value in the test with human eosinophils [2] is “did not decrease”.
Take Gly-Ser-Glu: the “chemotactic activity (qualitative)” value in the test on human eosinophils [3] is “only marginally chemotactic”. For the same molecule, the “effect when mixed with stimulus” value with human eosinophils [4] (10^-7 M mixed with an equimolar quantity of valyl-tetrapeptide stimulus) is reported as “ineffective”. In addition, the “irreversible inhibition of the eosinophil response to 10-7 M valyl-tetrapeptide” value in the test with human eosinophils [4] (experiment 1) was 61%; in the test with human eosinophils [4] (experiment 2) it was 74%. The results for the “inhibition of response to 10-7 M valyl-tetrapeptide” value with human eosinophils [4] (experiment 2 of three) and in the test on human eosinophils [4] (experiment 3 of three) were 62% and 48%, respectively. Moreover, the “inhibition of response to C5a” value in the test with human eosinophils [5] (experiment 1 of three) was 71%; with human eosinophils [5] (experiment 2 of three), 53%; in the test on human eosinophils [5] (experiment 3 of three), 37%. Further, the “irreversible inhibition of the neutrophil response” value in the test on neutrophils (experiment 1) stood at 33%; with neutrophils (experiment 2), 28%.
With Leu- Ser-Glu [Leu-Ser-Glu], the “maximum activity as fraction of maximum chemotactic activity of tetrapeptides” value with human eosinophils [3] (versus maximum obtained with 10^-7 M tetrapeptides, Fig. 2) is “approximately two-thirds”.
For the molecule Leu-Gly-Ser-Glu, the “magnitude of the maximum eosinophil response (rank among tetrapeptides)” value in the test with human eosinophils [3] is “the least”.
Turning to Phe-Gly-Ser-Glu, in the test with human eosinophils [3], the “magnitude of the maximum eosinophil response (rank among tetrapeptides)” value is given as “greatest maximum response”. Besides, the “deactivating activity (qualitative)” value in the test with human eosinophils [1] (at 10^-6 M) was “comparable to 10-~ M alanyl-tetrapeptide”; in the test on human eosinophils [1] (at 10^-7 M), “minimally evident”.
In the case of Val-Gly-Ser, the “chemotactic activity (qualitative)” value with human eosinophils [3] is recorded as “only marginally chemotactic”. Further, the “inhibition of the valyl-tetrapeptide effect” value in the test with human eosinophils [4] (experiment 1 of two) is 47%; with human eosinophils [4] (experiment 2 of two), 61%. Further, the “inhibition of the eosinophil response” value is on record as 50-60% in the test with human eosinophils [4] (on the stimulus side with 10^-7 M valyl-tetrapeptide, equimolar concentrations, Discussion, Fig. 5) and 50% in the test on human eosinophils [4] (tripeptide added to the 10^-7 M tetrapeptide stimulus at approximately an equimolar concentration, Fig. 5, Results). For the same molecule, the “inhibition of the C5a-stimulated response” value in the test with human eosinophils [5] (experiment 1 of two) was found to be 18%; in the test with human eosinophils [5] (experiment 2 of two) it was 29%. In the test on human eosinophils [6] (at an equimolar concentration or at a 10-fold excess), the “protection against the COOH-terminal tripeptide” value is “no protection”. Moreover, in the test with human eosinophils [6] (equimolar concentration of tripeptide and deactivating valyl-tetrapeptide), the “protection from deactivation by valyl-tetrapeptide” value is listed as 40-50%. The “protection from deactivation by valyl-tetrapeptide (qualitative)” value in the test on human eosinophils [6] (tripeptide at 10^-7 M with 10^-8 M valyl-tetrapeptide) was “completely protective”. Further, the “reduction of the neutrophil response to 10-7 M valyl-tetrapeptide” value in the test with neutrophils (equimolar concentrations, Discussion) was “Approximately 50%”. In addition, the “inhibition of the response of neutrophils” value stood at 49% in the test on neutrophils (experiment 1) and 54% in the test with neutrophils (experiment 2).
Val-Gly-Ser-Glu: the control chemotactic response came to 12.3 net eosinophils per hpf in the test on human eosinophils [3] (10^-7 M stimulus, Table I, donor 2 (37% eosinophilia)) and 11.7 net eos/hpf with human eosinophils [3] (10^-7 M stimulus, Table II, experiment 2, buffer-exposed cells). In the test with human eosinophils [3] (valyl-tetrapeptide stimulus, neutrophil comparison, experiment 2), the “chemotactic response of eosinophils” value is listed as 15.3 eosinophils (eos)/hpf. In the test with human eosinophils [1], the “deactivation (qualitative)” value is reported as “substantial deactivation”. In addition, the “effect on eosinophil responsiveness to C5a” value with human eosinophils [2] is given as “did not decrease”. Moreover, the figures for the “chemotactic response of neutrophils” value in the test on neutrophils (experiment 1) and in the test with neutrophils (experiment 2) were 16.9 neutrophils/hpf and 21.4 neutrophils/hpf, respectively.

B1: C5a: prepared by tryptic digestion of purified C5 prepared from human plasma (protein, UniProt P01031 678-751, looked up)
C5a anaphylatoxin: TLQKKIEEIAAKYKHSVVKKCCYDGACVNNDETCEQRAARISLGPRCIKAFTECCVVASQLRANISHKDMQLGR
modifications: C5a anaphylatoxin
Regarding B1, the control chemotactic response in the test on human eosinophils [3] (C5a derived from 2.5 µg equivalent of C5/ml, Fig. 4, donor 2 (43% eosinophilia)) worked out at 16.5 net eos/hpf; in the test with human eosinophils [3] (C5a derived from 2.5 µg equivalent of C5/ml, Fig. 4, donor 3 (59% eosinophilia)), 18.8 net eos/hpf.
